DAGLB inhibitor = blocks human DAGLB lipase activity | HEK293T DAGLB membrane lysate, EnzChek fluorogenic substrate | 0.059% of 340,000 active | inhibition, % at 5.17 µM; in the data active means inhibition above about 34%;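 further: 0% = enzyme with vehicle and 100% = wells lacking enzyme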
Target sequence (Q8NCG7 whole entry, looked up): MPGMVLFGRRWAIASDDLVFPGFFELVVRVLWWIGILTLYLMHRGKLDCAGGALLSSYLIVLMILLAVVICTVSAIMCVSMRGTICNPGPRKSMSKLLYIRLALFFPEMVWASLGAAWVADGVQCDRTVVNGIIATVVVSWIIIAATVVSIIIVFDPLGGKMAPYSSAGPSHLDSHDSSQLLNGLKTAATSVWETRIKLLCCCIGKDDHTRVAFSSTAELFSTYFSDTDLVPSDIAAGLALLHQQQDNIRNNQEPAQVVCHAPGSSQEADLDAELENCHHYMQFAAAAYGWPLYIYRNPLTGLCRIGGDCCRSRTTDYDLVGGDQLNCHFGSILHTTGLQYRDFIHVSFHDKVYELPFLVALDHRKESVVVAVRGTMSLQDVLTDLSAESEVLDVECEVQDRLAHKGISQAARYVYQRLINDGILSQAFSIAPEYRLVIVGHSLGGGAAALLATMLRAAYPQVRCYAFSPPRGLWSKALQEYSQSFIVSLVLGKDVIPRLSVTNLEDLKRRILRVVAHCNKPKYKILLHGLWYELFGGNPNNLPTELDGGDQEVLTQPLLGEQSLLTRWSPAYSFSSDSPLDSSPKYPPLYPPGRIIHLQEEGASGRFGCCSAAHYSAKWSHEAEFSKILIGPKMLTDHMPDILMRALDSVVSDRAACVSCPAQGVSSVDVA
MT1-MMP act inh = MT1-MMP (human) activation inhibition. AID 651647. 0.061% of 360,000 active. HT1080 RFP-PRO-GFP cells, GFP/RFP ratio fluorescence, overnight; percent of plate control window, DMSO zero. GFP/RFP ratio change, % at 20 µM;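 active means GFP/RFP ratio change of at least 30% with cell ATP level not reduced by more than half and red fluorescence within 50% of control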
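Material: RFP-PRO-GFP reporter HT1080 cells. Dosing: single-point 20 µM compound, 1% DMSO. Controls: DMSO and RFP-L50D-GFP cell wells. Timing: cells overnight before dosing, compound overnight, 37 °C, 5% CO2. Measure: GFP/RFP fluorescence ratio.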
MsrA inh = inhibitors of bovine MsrA; 0.75% of 360,000 active; inhibition, % at 15.5 µM; purified bovine MsrA, absorbance read-out;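 further: 0% = vehicle wells with enzyme and 100% = reference inhibitor wells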
beta cell repl = inducers of beta-cell replication in MIN6 cells | MIN6 cells proliferation, ATPlite luminescence, 48 h; cells starved in 0.2% serum; 100% = growth in 10% serum | proliferation, % at 10 µM | 0.29% of 330,000 active | AID 2380;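 active means compounds whose signal lies at least 3.5 SD above the mean of all wells on their plate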;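 further: 0% = DMSO-treated cells in low-serum medium and 100% = 10% serum control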
SKN-1 inh = C. elegans SKN-1 inhibition; C. elegans VP596 Pgst-4::GFP/RFP ratio, acrylamide-induced, 24 h; inhibition, % at 21.8 µM; 0.49% of 360,000 active;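 active means interference check ratio from 0.5 to 1.5 plus GFP to RFP signal ratio inhibition reaching or exceeding a fixed threshold, cut at about 30% in these data, passing the limit was not always enough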
MsrA act = activators of bovine methionine sulfoxide reductase A | purified bovine MsrA, absorbance read-out | activation, % at 10.6 µM | 0.3% of 360,000 active; in the data active means activation above about 7.5%;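 further: 0% = vehicle and 100% = reference activator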
MsrA conf = bovine MsrA inhibition, confirmed; shares compounds with MsrA inh; purified bovine MsrA, absorbance read-out; inhibition, % at 15.5 µM; 41% of 2,300 active; AID 651822;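 further: coupled to thioredoxin reductase with NADPH and selenocystamine and DMSO as substrate; 0% = vehicle only and 100% = full effect of reference inhibitor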
* hit, by the source's call; . = no result shown. Compounds with a hit are over-represented: about 1.8% of the library has one in this group of screens. Unless noted, no stated cut-off is given here; in the data, active means inhibition above about 4.5%; inactive means the rest.

SMILES	DAGLB inhibitor	MT1-MMP act inh	MsrA inh	beta cell repl	SKN-1 inh	MsrA act	MsrA conf
COc1ccc(C=CC(=O)c2ccc(OC)c(OC)c2)cc1O	-2	8	4.7*	.	1	-11	3
NS(=O)(=O)c1ccc(-c2ccc(/C=N/NC(=O)c3ccccc3O)o2)cc1	0	-3	4.9*	-2	3	-5	4
O=C(Nc1cccnc1)c1ccc(CSc2ccc(Cl)cc2)o1	.	.	-1	.	.	.	.
Cc1ccn2c(=O)nc(SCC(=O)OCc3ccccc3)nc2c1	1	-3	1	-2	-10	-5	.
COc1ccc(-c2c(=O)n(OCc3ccccc3[N+](=O)[O-])c3ccccc3[n+]2[O-])c(OC)c1	1	0	3	-1	6	-3	.
N#CC1(NC(=O)COC(=O)c2cccc(-n3cnnn3)c2)CCCCC1	2	-1	0	-4	20	-3	.
Cc1onc(-c2ccccc2)c1CNC(=O)C1COc2ccccc2O1 (stereo not drawn)	-4	-1	-1	1	-11	-2	.
O=C(O)COc1ccccc1C=NNC(=O)c1ccc(NS(=O)(=O)c2cccs2)cc1	-1	2	5.9*	2	-8	-5	4
COC(=O)c1sc(S(=O)(=O)Nc2ccc(C)c(C)c2)c(C(=O)OC)c1C	-9	1	6.1*	-3	-9	-11	5.7*
O=C(NN1C(=O)c2cc(Br)ccc2NC1c1ccccc1Cl)c1ccncc1 (stereo not drawn)	-1	9	1	-4	-3	1	.
Cc1cc(N2CCc3ccccc32)n2ncnc2n1	0	11	5.3*	2	-6	-2	4
CN(C)C=NC(=O)/C(C#N)=C1\CCc2ccccc2N1	-3	-5	6.3*	-2	-8	-15	3
Cc1cc(OCC(=O)N2CCc3ccccc3C2)c2c(-c3ccccc3)cc(=O)oc2c1	-3	-15	15*	-5	2	-3	14*
COC(=O)c1cc2c(c3c4cc(C)ccc4n(S(=O)(=O)c4cccc(C)c4)c13)C(=O)N(C)C2	.	.	0	.	.	.	.
CC1(C)CC(N2CCCC2)=CC(=[N+]2CCCCCC2)C1	1	0	6.7*	-6	-5	-10	4.9*
COC(=O)c1ccc(S(=O)(=O)N2CCCN(Cc3ccccc3)CC2)n1C	0	-1	2	1	-11	-1	.
C/C(CCCO)=N/Nc1ccc([N+](=O)[O-])cc1[N+](=O)[O-]	6	10	14*	0	4	-4	7.0*
COc1ccc(C(=O)Nc2ccc3c(c2)C(=O)c2ccccc2C3=O)cc1OC	1	7	0	-3	-5	-7	.
Cc1ccsc1/C=N/Nc1nc(=O)[nH]nc1C	0	3	5.3*	0	-1	-5	4
Cc1ccc2c(c1)cc1c(=O)n(CC(=O)NCCCc3ccccc3)nc(C)n12	-3	0	0	0	4	-2	.
C#CCOC(=O)/C(=C/C=C/c1ccccc1)NC(=O)c1ccccc1	-4	4	5.2*	-3	5	-6	3
CCCCc1n[nH]c2c1/C(=N/O)CC(C)(C)C2	-1	3	0	-2	16	-2	.
CC1(C)CC(=O)C2=C(C1)NC(=O)NC2c1ccc(Cl)cc1 (stereo not drawn)	1	0	0	-1	-1	-1	.
O=C(Nc1ccc2c(c1)OCCO2)C(c1ccccc1)n1c(=O)c(-c2ccco2)nc2ccccc21 (stereo not drawn)	.	-6	2	.	8	.	.
Cc1nn2c(=O)cc(CSc3ccccc3NC(=O)c3ccccc3)nc2s1	0	0	17*	-5	12	2	13*
O=Cc1ccc(-c2ccc(F)cc2)o1	1	-1	3	-3	6	-3	.
O=C(NC(=S)Nc1ccccc1Cl)C1CC1	-3	2	7.0*	-1	19	-6	4
Cc1cc(=O)n(Cc2ccccc2)c2c(C)cccc12	-9	0	-1	-2	16	-1	.
CCN(CC)c1ccc(/C=N/NC(=O)c2ccco2)c(O)c1	7	7	2	-6	7	-2	.
COc1cccc(/C=C2\Oc3cc(OCC(=O)N4CCC[C@H]4C(=O)O)ccc3C2=O)c1	1	5	5.7*	-2	-2	-3	5.9*

Source: PubChem BioAssay (several laboratories)
